# Laboratory results published in PubChem BioAssay.
# Calls of active or inactive are those of the source.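 The calls were made as follows, unless noted: active = duplicate-averaged activation above buffer control mean plus 5 SD of those controls; inactive = the rest.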
# Test system: not listed separately
# Experiment: nonspecific flux increase, KCNQ1-free cells – parental CHO cells, counter-screen for KCNQ1 potentiator project (AID 493006)
# Conditions: parental CHO-K1 cells, FluxOR thallium flux, at 10 µM; active compounds read high
# Method in brief: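 Test system: parental CHO-K1 cells, FluxOR dye-loaded / Probe or stimulus: potassium plus thallium depolarizing stimulus, 5x stock 12.5 mM K2SO4, Tl2SO4 / Timing: overnight 37 °C plating, 90 min dye, 20 min dark compound / Measured by: kinetic thallium-flux fluorescence / Read-out: max-minus-min fluorescence over baseline, percent of buffer-to-R-L3 span / Benchmarks: buffer and R-L3 controls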
SMILES,outcome,activation
COc1ccc(CCNC(=O)CC(=O)N/N=C/c2ccc(Br)cc2)cc1OC,inactive,–
C/C(=N\NC(=S)Nc1cccc(C)c1)c1ccco1,inactive,–
CCCCCCCCCCCCC/C=C/[C@@H](O)[C@@H](N)CO,–,406% (active)
CC(=O)Nc1cccc(/C(C)=N/NC(=O)c2ccc(Cl)cc2Cl)c1,inactive,–
COc1ccc(-c2cnc3c(c2)CCC3(C#N)C#N)cc1,inactive,–
CN1C(=O)CC(N2CCN(CC(=O)N3CCCC3)CC2)C1=O (stereo not given),inactive,–
COC(=O)c1ccc(C(=O)NC(=S)Nc2nc3c(s2)CCCC3)cc1,–,210% (active)
CCC1CCC2(CC1)NNC(=S)NN2,inactive,–
COc1ccc(/C=C2\SC(=S)N(NS(=O)(=O)c3ccc(C)cc3)C2=O)c(OC)c1,–,138% (active)
Oc1ccc(CN2CCCCC2)c2cccnc12,–,170% (active)
O=c1c2cc(Br)ccc2nc(-c2ccccc2)n1O,–,366% (active)
COc1ccc(/C=C2\SC(=Nc3ccccc3OC)NC2=O)cc1,inactive,–
O=c1c2cc(Cl)ccc2nc(-c2ccc([N+](=O)[O-])cc2)n1O,–,445% (active)
CCOc1ccc2nc(/N=C/c3nc(-c4ccccc4)oc3O)sc2c1,–,150% (active)
COc1cccc(OCC(=O)NNC(=O)C(=O)Nc2cccc(C)c2)c1,–,188% (active)
Cc1ccccc1NS(=O)(=O)c1ccc2[nH]cc(C(=O)N(C)Cc3ccco3)c(=O)c2c1,inactive,–
Cc1ccnc(NC(=O)CNC(=O)c2ccc3c(c2)OCO3)c1,inactive,–
Cc1ccc(C)c(NC(=S)NC(=O)c2cncc(Br)c2)c1,inactive,–
Cc1ccc(C(=O)CC(=O)COc2ccc(Cl)cc2C)cc1,inactive,–
S=c1nc[nH]c2c1sc1nc(-c3ccccc3)c3c(c12)CCCC3,–,456% (active)

SMILES,outcome,activation
Cc1ccc2sc(N(CCCN(C)C)C(=O)CCS(=O)(=O)c3ccccc3)nc2c1C,inactive,–
O=C(COc1ccc(C(=S)N2CCC(Cc3ccccc3)CC2)cc1)N1CCOCC1,inactive,–
S=c1nc(C2CCCCC2)n(-c2ccccc2)[nH]1,–,356% (active)
CNCc1ccccc1Sc1cccc2ccccc12,inactive,–
COC(=O)c1ccc(COC(=O)c2ccccn2)cc1,inactive,–
CCOc1ccc(NC(=S)NC(=O)c2ccco2)cc1,inactive,–
COc1cc(CNCc2ccccn2)ccc1OCc1ccc(Cl)cc1,inactive,–
O=C(NC(=S)Nc1ccccc1N1CCCC1)c1cccs1,–,150% (active)
COc1ccc(C(=O)CC(=O)C(=O)Nc2ccc(C)c(Cl)c2)cc1,–,138% (active)
COc1ccc(C)cc1NC(=O)C1C2C=CC(C2)C1C(=O)O (stereo not given),inactive,–
Cc1nn(-c2ccccc2)c(Cl)c1/C=C1\SC(=S)NC1=O,–,614% (active)
CCOc1ccc(NC(=O)C2CCN(S(=O)(=O)c3cccnc3)CC2)cc1,inactive,–
Cc1cnc(NC(=O)c2ccc(-c3nc4ccccc4s3)o2)s1,inactive,–
CCCCOC(=S)NC(=O)c1sc2ccccc2c1Cl,–,448% (active)
O=C(NC(=S)Nc1ccc(N2CCCCC2)cc1)c1cccs1,–,158% (active)
O=Cc1c(F)cccc1N1CCCC1,inactive,–
CC(C)(C)C1(O)CC(C(F)(F)F)=NN1C(=O)Cc1ccc([N+](=O)[O-])cc1 (stereo not given),inactive,–
CC(CCc1ccccc1)NC(=O)COc1cc(F)ccc1[N+](=O)[O-] (stereo not given),inactive,–
Cc1sc(-n2c(C)cc(/C=N/n3cnnc3)c2C)c(C#N)c1C,inactive,–
COc1ccc(CCN(C)CC(O)COc2c(C)ccc(C)c2C)cc1OC (stereo not given),inactive,–

# Molecular target: Potassium voltage-gated channel subfamily KQT member 1 (Homo sapiens) (UniProt P51787)
# Experiment: enhancement of KCNQ1 channel thallium flux – FluxOR thallium flux, CHO cells, duplicates, confirmation (AID 493007;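 active = potentiation averaged over duplicate wells exceeding buffer-only control mean by more than 3 SD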;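 as to outcome: cells depolarized by a potassium plus thallium sulfate stimulus after compound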;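 as to potentiation: 0% = buffer-only wells and 100% = R-L3 activator control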)
# Conditions: KCNQ1 cell line, FluxOR thallium flux fluorescence, at 10 µM; active compounds read high, % of reference activator effect, buffer zero
# Method in brief: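 Assay system: CHO cells carrying KCNQ1 | Controls: Buffer and R-L3 controls | Schedule: FluxOR dye loading 90 min, compound exposure 20 min, room temperature | Read-out: Baseline-normalized fluorescence change, percent of buffer-to-R-L3 range | Replicates: Each compound tested in duplicate | Technique: Kinetic thallium influx fluorescence with FluxOR dye, 10 s baseline, 110 s post-stimulus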
# Chain of Potassium voltage-gated channel subfamily KQT member 1 (Homo sapiens) (P51787 whole entry, looked up): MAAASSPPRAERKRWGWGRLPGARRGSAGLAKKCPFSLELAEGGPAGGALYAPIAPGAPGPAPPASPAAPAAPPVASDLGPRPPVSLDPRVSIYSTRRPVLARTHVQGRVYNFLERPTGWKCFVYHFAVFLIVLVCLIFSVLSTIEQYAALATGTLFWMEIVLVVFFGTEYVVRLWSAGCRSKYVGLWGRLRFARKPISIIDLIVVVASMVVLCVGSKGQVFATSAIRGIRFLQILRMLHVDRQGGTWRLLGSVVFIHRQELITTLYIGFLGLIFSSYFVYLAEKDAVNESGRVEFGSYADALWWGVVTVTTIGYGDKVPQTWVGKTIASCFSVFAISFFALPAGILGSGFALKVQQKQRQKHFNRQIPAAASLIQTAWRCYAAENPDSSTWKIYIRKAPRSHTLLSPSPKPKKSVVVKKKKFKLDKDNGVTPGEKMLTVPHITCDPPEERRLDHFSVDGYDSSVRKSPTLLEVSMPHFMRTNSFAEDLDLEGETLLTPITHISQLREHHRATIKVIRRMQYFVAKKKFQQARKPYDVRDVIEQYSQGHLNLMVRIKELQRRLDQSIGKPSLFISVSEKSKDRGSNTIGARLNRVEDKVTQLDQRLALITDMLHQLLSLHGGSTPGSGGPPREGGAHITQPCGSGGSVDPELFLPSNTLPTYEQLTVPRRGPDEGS
SMILES,outcome,potentiation
COc1ccc(CCNC(=O)CC(=O)N/N=C/c2ccc(Br)cc2)cc1OC,inactive,–
C/C(=N\NC(=S)Nc1cccc(C)c1)c1ccco1,–,35% (active)
CCCCCCCCCCCCC/C=C/[C@@H](O)[C@@H](N)CO,–,218% (active)
CC(=O)Nc1cccc(/C(C)=N/NC(=O)c2ccc(Cl)cc2Cl)c1,inactive,–
COc1ccc(-c2cnc3c(c2)CCC3(C#N)C#N)cc1,inactive,–
CN1C(=O)CC(N2CCN(CC(=O)N3CCCC3)CC2)C1=O (stereo not given),inactive,–
COC(=O)c1ccc(C(=O)NC(=S)Nc2nc3c(s2)CCCC3)cc1,–,169% (active)
CCC1CCC2(CC1)NNC(=S)NN2,inactive,–
COc1ccc(/C=C2\SC(=S)N(NS(=O)(=O)c3ccc(C)cc3)C2=O)c(OC)c1,–,77.5% (active)
Oc1ccc(CN2CCCCC2)c2cccnc12,–,47% (active)
O=c1c2cc(Br)ccc2nc(-c2ccccc2)n1O,–,63.5% (active)
COc1ccc(/C=C2\SC(=Nc3ccccc3OC)NC2=O)cc1,inactive,–
O=c1c2cc(Cl)ccc2nc(-c2ccc([N+](=O)[O-])cc2)n1O,–,193% (active)
CCOc1ccc2nc(/N=C/c3nc(-c4ccccc4)oc3O)sc2c1,–,52.5% (active)
COc1cccc(OCC(=O)NNC(=O)C(=O)Nc2cccc(C)c2)c1,–,74.5% (active)
Cc1ccccc1NS(=O)(=O)c1ccc2[nH]cc(C(=O)N(C)Cc3ccco3)c(=O)c2c1,–,44% (active)
Cc1ccnc(NC(=O)CNC(=O)c2ccc3c(c2)OCO3)c1,inactive,–
Cc1ccc(C)c(NC(=S)NC(=O)c2cncc(Br)c2)c1,–,18.5% (active)
Cc1ccc(C(=O)CC(=O)COc2ccc(Cl)cc2C)cc1,–,180% (active)
S=c1nc[nH]c2c1sc1nc(-c3ccccc3)c3c(c12)CCCC3,–,328% (active)

SMILES,outcome,potentiation
Cc1ccc2sc(N(CCCN(C)C)C(=O)CCS(=O)(=O)c3ccccc3)nc2c1C,inactive,–
O=C(COc1ccc(C(=S)N2CCC(Cc3ccccc3)CC2)cc1)N1CCOCC1,inactive,–
S=c1nc(C2CCCCC2)n(-c2ccccc2)[nH]1,–,117% (active)
CNCc1ccccc1Sc1cccc2ccccc12,inactive,–
COC(=O)c1ccc(COC(=O)c2ccccn2)cc1,–,65% (active)
CCOc1ccc(NC(=S)NC(=O)c2ccco2)cc1,–,29% (active)
COc1cc(CNCc2ccccn2)ccc1OCc1ccc(Cl)cc1,inactive,–
O=C(NC(=S)Nc1ccccc1N1CCCC1)c1cccs1,–,104% (active)
COc1ccc(C(=O)CC(=O)C(=O)Nc2ccc(C)c(Cl)c2)cc1,–,26% (active)
COc1ccc(C)cc1NC(=O)C1C2C=CC(C2)C1C(=O)O (stereo not given),inactive,–
Cc1nn(-c2ccccc2)c(Cl)c1/C=C1\SC(=S)NC1=O,–,295% (active)
CCOc1ccc(NC(=O)C2CCN(S(=O)(=O)c3cccnc3)CC2)cc1,inactive,–
Cc1cnc(NC(=O)c2ccc(-c3nc4ccccc4s3)o2)s1,inactive,–
CCCCOC(=S)NC(=O)c1sc2ccccc2c1Cl,–,206% (active)
O=C(NC(=S)Nc1ccc(N2CCCCC2)cc1)c1cccs1,–,74.5% (active)
O=Cc1c(F)cccc1N1CCCC1,inactive,–
CC(C)(C)C1(O)CC(C(F)(F)F)=NN1C(=O)Cc1ccc([N+](=O)[O-])cc1 (stereo not given),inactive,–
CC(CCc1ccccc1)NC(=O)COc1cc(F)ccc1[N+](=O)[O-] (stereo not given),inactive,–
Cc1sc(-n2c(C)cc(/C=N/n3cnnc3)c2C)c(C#N)c1C,–,17.5% (active)
COc1ccc(CCN(C)CC(O)COc2c(C)ccc(C)c2C)cc1OC (stereo not given),inactive,–
